From ChEMBL document CHEMBL2380310, “Discovery of 7-oxopyrazolo[1,5-a]pyrimidine-6-carboxamides as potent and selective CB(2) cannabinoid receptor inverse agonists” (J Med Chem, 2013) come the findings set out here.

SMILES strings stand for the structures. Bounds are passed on as bounds.

Assay [1] has as its target T1, Cannabinoid receptor 1 (Homo sapiens, UniProt P21554). Kind of assay: Displacement of [3H]CP-55940 from human CB1 receptor expressed in CHO cell membrane after 90 mins by scintillation counting analysis. Format: cell membranes. The method in brief:
(§1)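 Membranes from CHO cells stably expressing human CB₁ (G418-maintained), suspended in 50 mM Tris-HCl, 0.5% BSA, 5 mM MgCl₂, 2.5 mM EDTA, pH 7.4. Displacement of 0.5 nM [³H]CP-55,940 by 1 nM–10 μM compound, 90 min, 30 °C. Filtration on GF/C, scintillation counting. Cheng-Prusoff Ki, LIGAND fitting; mean SEM, n = 4.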
In general terms: In a radioligand displacement assay an active substance lowers the binding of a labelled ligand.

For assay [2], the target named is T2, Cannabinoid receptor 2 (Homo sapiens, UniProt P34972). As to the kind of experiment: Inverse agonist activity at human CB2 receptor expressed in CHO cell membrane assessed as increase in forskolin-stimulated cAMP production at 10 uM by scintillation counting analysis relative to WIN55212-2. The method in brief:
(§2)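 Whole hCB₂ CHO cells (1 × 10⁶/assay) in HEPES-buffered saline with glucose, pH 7.4, preincubated 10 min at 37 °C with 0.5 mM Ro 20-1724. Compound at 1 or 10 μM with 1 μM forskolin. Stopped with cold 6% TCA, ether-extracted; cAMP measured by [³H]cAMP competition binding with adrenal binding protein. Expressed as % increase versus WIN 55,212-2 (set −100%); n = 4.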
For orientation: cAMP levels reflect the balance of adenylyl cyclase and phosphodiesterase activity.

Assay [3] concerns the target T2, Cannabinoid receptor 2. As to the kind of experiment: Displacement of [3H]CP-55940 from human CB2 receptor expressed in CHO cell membrane after 60 mins by scintillation counting analysis. The format is cell membranes. The method in brief: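 Human CB₂-expressing CHO cell membranes in 50 mM Tris-HCl, 0.5% BSA, 5 mM MgCl₂, 1 mM EDTA, pH 7.4. Binding of 0.5 nM [³H]CP-55,940 competed with 1 nM–10 μM compound for 60 min at 30 °C, then GF/C filtration and scintillation counting. Ki by Cheng-Prusoff from IC50; mean SEM of n = 4.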

Assay [4] has as its target T3, Cannabinoid receptor 2 (Rattus norvegicus, UniProt Q9QZN9).
T3 sequence (Q9QZN9 whole entry): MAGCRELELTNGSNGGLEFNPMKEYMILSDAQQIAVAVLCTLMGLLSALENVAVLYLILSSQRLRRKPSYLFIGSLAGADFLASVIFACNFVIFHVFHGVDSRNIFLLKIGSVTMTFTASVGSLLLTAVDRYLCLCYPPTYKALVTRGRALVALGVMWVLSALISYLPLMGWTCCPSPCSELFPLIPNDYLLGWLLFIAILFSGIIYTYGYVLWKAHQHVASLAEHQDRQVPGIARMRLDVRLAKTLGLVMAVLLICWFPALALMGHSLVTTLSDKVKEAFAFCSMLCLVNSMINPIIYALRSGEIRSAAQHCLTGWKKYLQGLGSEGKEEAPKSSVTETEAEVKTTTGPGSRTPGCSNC
As to the kind of experiment: Displacement of [3H]CP-55940 from Sprague-Dawley rat spleen CB2 receptor after 60 mins by scintillation counting analysis. The method in brief:
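Competed against 0.5 nM [³H]CP-55,940 using 1 nM–10 μM compound for 60 min at 30 °C. Bound ligand collected on GF/C filters and counted. Ki from IC50 by Cheng-Prusoff; mean SEM of n = 4.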

Assay [5] is filed under the species Homo sapiens. Kind of assay: Selectivity index, ratio of Ki for human CB1 receptor to Ki for human CB2 receptor.
The target of assay [6] is T2, Cannabinoid receptor 2. As to the kind of experiment: Inverse agonist activity at human CB2 receptor expressed in CHO cell membrane assessed as increase in forskolin-stimulated cAMP production at 1 uM by scintillation counting analysis relative to WIN55212-2. The method, boiled down: as §2
The target of assay [7] is Cannabinoid receptor 1 (Rattus norvegicus) (UniProt P20272). As to the kind of experiment: Displacement of [3H]CP-55940 from Sprague-Dawley rat brain CB1 receptor at > 10 uM after 90 mins by scintillation counting analysis. The method in brief:
(§3)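 Competition with [³H]CP-55,940 (1.0 nM stated in rat CB₁ section; 0.5 nM in general protocol) against 1 nM–10 μM compound, 90 min at 30 °C. GF/C filtration, scintillation counting. Ki via Cheng-Prusoff; mean SEM, n = 4.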

The target of assay [8] is Cannabinoid receptor 1 (Rattus norvegicus, UniProt P20272). Kind of assay: Displacement of [3H]CP-55940 from Sprague-Dawley rat brain CB1 receptor after 90 mins by scintillation counting analysis. The method, boiled down: as §3
The target of assay [9] is T1, Cannabinoid receptor 1. As to the kind of experiment: Displacement of [3H]CP-55940 from human CB1 receptor expressed in CHO cell membrane at > 10 uM after 90 mins by scintillation counting analysis. The format is cell membranes. The method in brief: as §1

Cannabinoid receptor 1 (Rattus norvegicus, UniProt P20272), sequence (P20272 whole entry): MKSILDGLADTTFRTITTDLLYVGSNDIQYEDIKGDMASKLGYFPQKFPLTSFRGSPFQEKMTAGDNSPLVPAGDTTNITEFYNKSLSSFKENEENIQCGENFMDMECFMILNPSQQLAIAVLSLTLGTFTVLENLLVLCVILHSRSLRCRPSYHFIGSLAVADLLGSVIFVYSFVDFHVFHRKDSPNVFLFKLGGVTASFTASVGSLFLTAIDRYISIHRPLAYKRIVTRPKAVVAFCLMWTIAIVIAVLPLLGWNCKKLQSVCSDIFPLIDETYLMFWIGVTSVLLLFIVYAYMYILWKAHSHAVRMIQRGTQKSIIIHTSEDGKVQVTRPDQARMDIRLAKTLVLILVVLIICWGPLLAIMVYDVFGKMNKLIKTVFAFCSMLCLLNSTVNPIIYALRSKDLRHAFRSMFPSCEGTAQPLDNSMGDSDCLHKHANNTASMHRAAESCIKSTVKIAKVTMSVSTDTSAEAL
Cannabinoid receptor 1 (Rattus norvegicus), sequence (P20272 whole entry): as above
T1 sequence (P21554 whole entry): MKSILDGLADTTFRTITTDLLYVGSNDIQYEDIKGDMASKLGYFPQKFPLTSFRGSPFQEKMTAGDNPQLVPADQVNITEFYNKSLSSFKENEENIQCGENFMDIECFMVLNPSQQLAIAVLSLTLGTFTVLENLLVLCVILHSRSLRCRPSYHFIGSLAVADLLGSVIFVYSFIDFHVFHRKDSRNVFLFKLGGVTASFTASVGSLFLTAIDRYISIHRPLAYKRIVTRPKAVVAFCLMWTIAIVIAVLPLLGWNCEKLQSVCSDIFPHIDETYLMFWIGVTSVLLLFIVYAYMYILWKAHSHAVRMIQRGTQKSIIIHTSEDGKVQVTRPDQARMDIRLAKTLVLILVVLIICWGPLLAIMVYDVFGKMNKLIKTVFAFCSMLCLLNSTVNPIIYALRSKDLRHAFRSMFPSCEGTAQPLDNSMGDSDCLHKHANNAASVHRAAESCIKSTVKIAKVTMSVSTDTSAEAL
T2 sequence (P34972 whole entry): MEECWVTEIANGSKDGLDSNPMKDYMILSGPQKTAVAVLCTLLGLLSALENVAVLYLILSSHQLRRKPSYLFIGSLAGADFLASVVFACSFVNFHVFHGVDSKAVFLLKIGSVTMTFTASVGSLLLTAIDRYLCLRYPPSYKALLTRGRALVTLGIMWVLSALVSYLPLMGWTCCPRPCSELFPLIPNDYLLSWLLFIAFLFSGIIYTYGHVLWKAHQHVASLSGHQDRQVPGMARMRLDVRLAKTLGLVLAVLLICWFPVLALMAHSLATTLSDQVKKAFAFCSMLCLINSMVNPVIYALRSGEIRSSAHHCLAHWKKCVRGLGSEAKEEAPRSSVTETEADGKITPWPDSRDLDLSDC

`CCCCCn1cc(C(=O)NC2CCCCCC2)c(=O)n2nc(-c3ccco3)cc12`: the Ki in assay [1] is over 10000 nM; in assay [3], 6.57 nM; in assay [4], 7.23 nM; in [8], over 10000 nM. The Activity came out at 88% in assay [2], 42% in [6], 20% in [7] and 16% in assay [9]. In addition, in assay [5], the Ratio Ki is over 1520.
Regarding `CCCCCn1cc(C(=O)NC2CCCCC2)c(=O)n2nc(CC)cc12`, the Ki was 420 nM in assay [1], 10.4 nM in [3], 11.5 nM in [4] and 480 nM in assay [8]. Moreover, the values for the Activity in assay [2] and in assay [6] were 146% and 121%, respectively. Moreover, the Ratio Ki in assay [5] was found to be 40.
In the case of `CCCCCn1cc(C(=O)NC2CCCCC2)c(=O)n2nc(-c3ccccc3C)cc12`, the Ki in assay [1] is over 10000 nM; in assay [3] it was 40 nM; in assay [4] it was 48 nM; in assay [8], over 10000 nM. Moreover, the Activity was 94% in [2], 73% in [6], 30% in assay [7] and 16% in assay [9]. For the same compound, the Ratio Ki in assay [5] was over 250.
Regarding `CCCCCn1cc(C(=O)NC2CCCCCC2)c(=O)n2nc(C)cc12`, the Ki in [1] is 527 nM; in assay [3], 10.3 nM; in assay [4] it was 12.4 nM; in assay [8], 642 nM. The Activity is 63% in assay [2] and 44% in assay [6]. Besides, the Ratio Ki in assay [5] is 51.
`CCCCCn1cc(C(=O)NC2CCCCC2)c(=O)n2nc(C(C)(C)C)cc12`: the inhibition constant Ki in assay [1] came to 675 nM; in [3] it was 12.3 nM; in [4], 14.2 nM; in assay [8], 720 nM. For the same compound, the Activity in assay [2] stood at 115%; in assay [6] it was 85%. For the same compound, the Ratio Ki in [5] amounted to 55.
Turning to `CCCCCn1cc(C(=O)NC23CC4CC(CC(C4)C2)C3)c(=O)n2nc(-c3ccc(C)cc3)cc12`, the inhibition constant (Ki) is over 10000 nM in assay [1], 3.41 nM in [3], 3.82 nM in [4] and over 10000 nM in assay [8]. Further, the Activity in assay [2] was found to be 168%; in [6], 138%; in assay [7] it was 45%; in assay [9] it was 38%. Besides, the Ratio Ki in assay [5] was over 2930.
As for `CCCCCn1cc(C(=O)NC23CC4CC(CC(C4)C2)C3)c(=O)n2nc(C)cc12`, the Ki in assay [1] was 1120 nM; in assay [3], 12.7 nM; in [4], 15.3 nM; in assay [8], 1460 nM. The Activity in assay [2] was found to be 75%; in [6] it was 56%. In addition, the Ratio Ki in assay [5] worked out at 88.
As for `CCCCCn1cc(C(=O)NC2CCCCC2)c(=O)n2nc(-c3ccccc3)cc12`, the Ki in assay [1] came out at 702 nM; in assay [3], 42 nM; in assay [4] it was 50 nM; in [8] it was 750 nM. For the same compound, the Activity in [2] amounted to 123%; in assay [6], 92%. In assay [5], the Ratio Ki is 17.
With `CCCCCn1cc(C(=O)NC2CCCCC2)c(=O)n2nc(-c3ccc(Cl)cc3Cl)cc12`, the Ki in assay [1] is over 10000 nM; in assay [3], 52 nM; in [4] it was 60 nM; in assay [8], over 10000 nM. In addition, the Activity in assay [2] came out at 65%; in assay [6] it was 45%; in assay [7], 47%; in [9], 38%. Besides, the Ratio Ki in [5] was over 192.
`CCCCCn1cc(C(=O)NC23CC4CC(CC(C4)C2)C3)c(=O)n2nc(-c3ccco3)cc12`: the Ki in assay [1] was over 10000 nM; in assay [3] it was 4.92 nM; in [4], 5.14 nM; in assay [8], over 10000 nM. In addition, the Activity was found to be 124% in assay [2], 107% in assay [6], 40% in [7] and 34% in assay [9]. In addition, the Ratio Ki in assay [5] was over 2030.
Regarding `CCCCCn1cc(C(=O)NC23CC4CC(CC(C4)C2)C3)c(=O)n2nc(C)c(Br)c12`, the Ki is over 10000 nM in assay [1], 220 nM in [3], 272 nM in assay [4] and over 10000 nM in [8]. Also, the Activity in [2] came out at 48%; in assay [6], 32%; in assay [7] it was 1%; in [9], 1%. In addition, in assay [5], the Ratio Ki was over 45.
Regarding `CCCCCn1cc(C(=O)NC23CC4CC(CC(C4)C2)C3)c(=O)n2nc(-c3cccs3)cc12`, the Ki in assay [1] was over 10000 nM; in assay [3], 6.24 nM; in assay [4] it was 7.52 nM; in assay [8], over 10000 nM. Besides, the Activity was determined as 102% in assay [2], 89% in assay [6], 22% in assay [7] and 26% in [9]. In addition, in assay [5], the Ratio Ki was over 1600.
For `CCCCCn1cc(C(=O)NC23CC4CC(CC(C4)C2)C3)c(=O)n2nc(-c3c(Cl)cccc3Cl)cc12`, the Ki in assay [1] is over 10000 nM; in assay [3] it was 98 nM; in assay [4], 110 nM; in assay [8] it was over 10000 nM. Besides, the Activity in assay [2] was found to be 62%; in assay [6] it was 38%; in [7], 18%; in [9], 21%. Further, the Ratio Ki in assay [5] is over 102.
Turning to `CCCCCn1cc(C(=O)NC2CCCCCC2)c(=O)n2nc(-c3ccccc3)cc12`, the Ki worked out at 825 nM in [1], 31 nM in assay [3], 35 nM in assay [4] and 900 nM in assay [8]. Moreover, the Activity is 134% in assay [2] and 103% in assay [6]. Further, the Ratio Ki in assay [5] was found to be 27.
For the compound `CCCCCn1cc(C(=O)NC23CC4CC(CC(C4)C2)C3)c(=O)n2nc(C(C)(C)C)cc12`, the Ki in assay [1] stood at 612 nM; in assay [3], 4.95 nM; in [4], 5.54 nM; in [8], 675 nM. Moreover, the Activity in assay [2] is 189%; in [6] it was 114%. In addition, the Ratio Ki in [5] stood at 124.
In the case of `CCCCCn1cc(C(=O)NCc2ccccc2)c(=O)n2nc(C)cc12`, the Ki was determined as 3290 nM in [1], 358 nM in [3], 428 nM in [4] and 3690 nM in assay [8]. The Activity in [2] stood at 52%; in [6], 38%. Moreover, the Ratio Ki in assay [5] was found to be 9.2.
With `CCCCCn1cc(C(=O)NC2CCC(C)CC2)c(=O)n2nc(C)cc12` (centres undefined), the Ki in assay [1] is 2430 nM; in assay [3], 106 nM; in assay [4] it was 120 nM; in assay [8], 2600 nM. Moreover, the Activity turned out to be 67% in [2] and 48% in [6]. In addition, the Ratio Ki in assay [5] is 23.
Turning to `CCCCCn1cc(C(=O)NC2CCCCCC2)c(=O)n2nc(CC)cc12`, the Ki was 200 nM in assay [1], 5.22 nM in [3], 5.63 nM in assay [4] and 220 nM in assay [8]. Further, the Activity in [2] worked out at 159%; in [6], 137%. For the same compound, the Ratio Ki in assay [5] worked out at 38.
Regarding `CCCCCn1cc(C(=O)NC2CCCCC2)c(=O)n2nc(C)cc12`, the Ki in assay [1] is 1280 nM; in assay [3] it was 22 nM; in assay [4] it was 26 nM; in assay [8] it was 1580 nM. Besides, the Activity in [2] is 54%; in assay [6] it was 42%. Further, the Ratio Ki in assay [5] stood at 58.

By Ki is commonly meant the equilibrium dissociation constant of an inhibitor or competing ligand from its target. Read a high Ki as weaker binding.
